Converted amounts (≈) assume the structure as drawn.
Legend:
Assay type in all cases: functional
Staphylococcus aureus [1] = test: Antimicrobial activity against methicillin-resistant Staphylococcus aureus after 24 hrs by broth microdilution method
Outline: (§1)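 Clinical isolates came from blood, body fluids, genital secretions, pus or sputum, identified conventionally or by Vitek. MICs were run by CLSI M7-A6 broth microdilution in Mueller-Hinton broth with 5 × 10^5 CFU/ml inoculum. Agents were twofold serially diluted, starting from 10% DMSO. Drug-free and uninoculated controls were included. Plates were incubated aerobically at 37°C for 24 h; MIC is the lowest concentration giving no visible growth.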

Staphylococcus aureus [2] = test: Antimicrobial activity against methicillin-susceptible Staphylococcus aureus after 24 hrs by broth microdilution method; outline: as §1
Staphylococcus simulans [3] = test: Antimicrobial activity against methicillin-resistant coagulase-negative Staphylococcus simulans after 24 hrs by broth microdilution method; outline: as §1
[4] = test system: Staphylococcus haemolyticus; test: Bactericidal activity against methicillin-resistant coagulase-negative Staphylococcus haemolyticus after 24 hrs by plate counting method
[5] = test system: Staphylococcus haemolyticus; test: Antimicrobial activity against methicillin-resistant coagulase-negative Staphylococcus haemolyticus assessed as resistant isolates after 24 hrs by broth microdilution method
[6] = test system: Staphylococcus haemolyticus; test: Antimicrobial activity against methicillin-resistant coagulase-negative Staphylococcus haemolyticus assessed as susceptible isolates after 24 hrs by broth microdilution method
[7] = test system: Staphylococcus haemolyticus; test: Antimicrobial activity against methicillin-resistant coagulase-negative Staphylococcus haemolyticus after 24 hrs by broth microdilution method; outline: as §1
[8] = test system: Staphylococcus epidermidis; test: Bactericidal activity against methicillin-resistant coagulase-negative Staphylococcus epidermidis after 24 hrs by plate counting method
[9] = test system: Staphylococcus epidermidis; test: Antimicrobial activity against methicillin-resistant coagulase-negative Staphylococcus epidermidis assessed as resistant isolates after 24 hrs by broth microdilution method
[10] = test system: Staphylococcus epidermidis; test: Antimicrobial activity against methicillin-resistant coagulase-negative Staphylococcus epidermidis assessed as susceptible isolates after 24 hrs by broth microdilution method
[11] = test system: Staphylococcus epidermidis; test: Antimicrobial activity against methicillin-resistant coagulase-negative Staphylococcus epidermidis after 24 hrs by broth microdilution method; outline: as §1
Staphylococcus hominis [12] = test: Bactericidal activity against methicillin-resistant coagulase-negative Staphylococcus hominis after 24 hrs by plate counting method
Staphylococcus hominis [13] = test: Antimicrobial activity against methicillin-resistant coagulase-negative Staphylococcus hominis assessed as resistant isolates after 24 hrs by broth microdilution method
Staphylococcus hominis [14] = test: Antimicrobial activity against methicillin-resistant coagulase-negative Staphylococcus hominis assessed as susceptible isolates after 24 hrs by broth microdilution method
Staphylococcus aureus [15] = test: Bactericidal activity against methicillin-susceptible Staphylococcus aureus after 24 hrs by plate counting method
Outline: (§2)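 Clinical staphylococcal isolates from patient body fluids, blood, genital secretions, pus or sputum; species by conventional methods or Vitek. Twofold dilutions in Mueller-Hinton broth, inoculum 5 × 10^5 CFU/ml, 37°C aerobic 24 h (CLSI M7-A6 microdilution). About 100 μl from each well without visible growth spread on MHA; 37°C 24 h. MBC = lowest concentration giving no growth on agar.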

Staphylococcus hominis [16] = test: Antimicrobial activity against methicillin-resistant coagulase-negative Staphylococcus hominis after 24 hrs by broth microdilution method; outline: as §1
Staphylococcus aureus [17] = test: Bactericidal activity against methicillin-resistant Staphylococcus aureus after 24 hrs by plate counting method
Staphylococcus aureus [18] = test: Antimicrobial activity against methicillin-susceptible Staphylococcus aureus assessed as resistant isolates after 24 hrs by broth microdilution method
Staphylococcus aureus [19] = test: Antimicrobial activity against methicillin-resistant Staphylococcus aureus assessed as resistant isolates after 24 hrs by broth microdilution method
Staphylococcus aureus [20] = test: Antimicrobial activity against methicillin-susceptible Staphylococcus aureus assessed as susceptible isolates after 24 hrs by broth microdilution method
Staphylococcus aureus [21] = test: Antimicrobial activity against methicillin-resistant Staphylococcus aureus assessed as susceptible isolates after 24 hrs by broth microdilution method
Staphylococcus simulans [22] = test: Antimicrobial activity against methicillin-resistant coagulase-negative Staphylococcus simulans assessed as resistant isolates after 24 hrs by broth microdilution method
Staphylococcus simulans [23] = test: Bactericidal activity against methicillin-resistant coagulase-negative Staphylococcus simulans after 24 hrs by plate counting method; outline: as §2
Mammaliicoccus sciuri [24] = test: Antimicrobial activity against methicillin-resistant coagulase-negative Staphylococcus sciuri after 24 hrs by broth microdilution method; outline: as §1
Mammaliicoccus sciuri [25] = test: Antimicrobial activity against methicillin-resistant coagulase-negative Staphylococcus sciuri assessed as resistant isolates after 24 hrs by broth microdilution method

SMILES: Cc1onc(-c2ccccc2)c1C(=O)N[C@@H]1C(=O)N2[C@@H]1SC(C)(C)[C@@H]2C(=O)O [OXACILLIN]
- MIC50 (Staphylococcus aureus [1]): 64 µg/mL (≈ 159 µM)
- MIC90 (Staphylococcus aureus [1]): 64 µg/mL (≈ 159 µM)
- MIC (Staphylococcus aureus [2]): 0.125 µg/mL (≈ 0.311 µM)
- MIC50 (Staphylococcus aureus [2]): 0.125 µg/mL (≈ 0.311 µM)
- MIC90 (Staphylococcus aureus [2]): 1 µg/mL (≈ 2.49 µM)
- MIC50 (Staphylococcus simulans [3]): 64 µg/mL (≈ 159 µM)
- MIC90 (Staphylococcus simulans [3]): 64 µg/mL (≈ 159 µM)
- MBC90 [4]: 256 µg/mL (≈ 638 µM)
- MBC ([4]; Staphylococcus haemolyticus, 24 h): 1 µg/mL (≈ 2.49 µM)
- Activity [5]: 74%
- Activity [6]: 26%
- MIC50 [7]: 64 µg/mL (≈ 159 µM)
- MIC90 [7]: 64 µg/mL (≈ 159 µM)
- MBC90 [8]: 256 µg/mL (≈ 638 µM)
- MBC ([8]; Staphylococcus epidermidis, 24 h): 1 µg/mL (≈ 2.49 µM)
- Activity [9]: 74%
- Activity [10]: 26%
- MIC50 [11]: 64 µg/mL (≈ 159 µM)
- MIC90 [11]: 64 µg/mL (≈ 159 µM)
- MBC90 (Staphylococcus hominis [12]): 256 µg/mL (≈ 638 µM)
- MBC (Staphylococcus hominis [12]; Staphylococcus hominis, 24 h): 1 µg/mL (≈ 2.49 µM)
- Activity (Staphylococcus hominis [13]): 74%
- Activity (Staphylococcus hominis [14]): 26%
- MBC50 (Staphylococcus aureus [15]): 16 µg/mL (≈ 39.9 µM)
- MBC90 (Staphylococcus aureus [15]): 64 µg/mL (≈ 159 µM)
- MBC (Staphylococcus aureus [15]; Staphylococcus aureus, 24 h): 1 µg/mL (≈ 2.49 µM)
- MIC50 (Staphylococcus hominis [16]): 64 µg/mL (≈ 159 µM)
- MIC90 (Staphylococcus hominis [16]): 64 µg/mL (≈ 159 µM)
- MBC50 (Staphylococcus aureus [17]): 256 µg/mL (≈ 638 µM)
- MBC90 (Staphylococcus aureus [17]): 512 µg/mL (≈ 1280 µM)
- MBC (Staphylococcus aureus [17]; Staphylococcus aureus, 24 h): 256 µg/mL (≈ 638 µM)
- Activity (Staphylococcus aureus [18]): 11%
- Activity (Staphylococcus aureus [19]): 100%
- Activity (Staphylococcus aureus [20]): 89%
- Activity (Staphylococcus aureus [21]): 0%
- Activity (Staphylococcus simulans [22]): 74%
- MBC90 (Staphylococcus simulans [23]): 256 µg/mL (≈ 638 µM)
- MBC (Staphylococcus simulans [23]; Staphylococcus simulans, 24 h): 1 µg/mL (≈ 2.49 µM)
- MIC50 (Mammaliicoccus sciuri [24]): 64 µg/mL (≈ 159 µM)
- MIC90 (Mammaliicoccus sciuri [24]): 64 µg/mL (≈ 159 µM)
- Activity (Mammaliicoccus sciuri [25]): 74%

From ChEMBL document CHEMBL1649231, “In vitro activities of panduratin A against clinical Staphylococcus strains” (2009)
